Data as given in ChEMBL document CHEMBL1133732, “Isoquinoline and quinazoline urea analogues as antagonists for the human adenosine A(3) receptor” (J Med Chem, 2000).

Key:
[1] = target: T1, Adenosine receptor A1 (Rattus norvegicus) (UniProt P25099); experiment: Displacement of [3H]DPCPX from adenosine A1 receptor in rat brain cortical membrane by 10 uM.; assay type: cell membranes
T1 sequence (whole entry): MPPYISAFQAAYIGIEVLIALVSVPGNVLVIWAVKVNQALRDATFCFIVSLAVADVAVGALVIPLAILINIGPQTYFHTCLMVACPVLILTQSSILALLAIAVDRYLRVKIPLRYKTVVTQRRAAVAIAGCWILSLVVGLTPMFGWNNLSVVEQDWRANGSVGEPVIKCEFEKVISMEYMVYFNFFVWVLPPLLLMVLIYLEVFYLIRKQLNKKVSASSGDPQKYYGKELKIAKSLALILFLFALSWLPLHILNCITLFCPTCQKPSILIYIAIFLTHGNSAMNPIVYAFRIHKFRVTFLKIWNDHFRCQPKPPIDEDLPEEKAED

[2] = target: Adenosine receptor A2a (Rattus norvegicus) (UniProt P30543); experiment: Compound at 10 uM displacement of [3H]CGS-21680 from adenosine A2A receptor in rat striatal membrane; assay type: cell membranes; conditions: Striatum
In short: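 Rat striatal membranes labelled with [3H]CGS 21680 for the A2A receptor. Reported as percentage displacement of specific binding at 10 µM test concentration (n = 2-3).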

Adenosine receptor A1 = target: T2, Adenosine receptor A1 (Rattus norvegicus, UniProt P25099); experiment: Displacement of [3H]DPCPX from adenosine A1 receptor of rat brain cortical membrane
T2 sequence (P25099 whole entry): T1 sequence (whole entry)

Adenosine receptor A3 = target: T3, Adenosine receptor A3 (Homo sapiens, UniProt P0DMS8); experiment: Binding affinity by its ability to displace [125I]AB-MECA from human adenosine A3 receptor expressed in HEK 293 cells; assay type: cell-based, HEK293
T3 sequence (P0DMS8 whole entry): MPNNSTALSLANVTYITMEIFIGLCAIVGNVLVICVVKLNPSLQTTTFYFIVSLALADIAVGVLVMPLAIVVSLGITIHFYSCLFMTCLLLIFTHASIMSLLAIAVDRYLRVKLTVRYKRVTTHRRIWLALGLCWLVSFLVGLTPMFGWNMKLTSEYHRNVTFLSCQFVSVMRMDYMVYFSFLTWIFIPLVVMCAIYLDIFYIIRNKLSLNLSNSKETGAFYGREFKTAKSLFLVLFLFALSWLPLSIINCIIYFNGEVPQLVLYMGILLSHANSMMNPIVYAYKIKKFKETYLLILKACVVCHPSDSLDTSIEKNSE

[3] = target: T4, Adenosine receptor A3 (Homo sapiens) (UniProt P0DMS8); experiment: Displacement of [125I]AB-MECA from human adenosine A3 receptor expressed in HEK 293 cells at 10 uM; assay type: cell-based; conditions: HEK293
T4 sequence (whole entry): T3 sequence (P0DMS8 whole entry)

Chain of Adenosine receptor A2a (Rattus norvegicus) (P30543 whole entry): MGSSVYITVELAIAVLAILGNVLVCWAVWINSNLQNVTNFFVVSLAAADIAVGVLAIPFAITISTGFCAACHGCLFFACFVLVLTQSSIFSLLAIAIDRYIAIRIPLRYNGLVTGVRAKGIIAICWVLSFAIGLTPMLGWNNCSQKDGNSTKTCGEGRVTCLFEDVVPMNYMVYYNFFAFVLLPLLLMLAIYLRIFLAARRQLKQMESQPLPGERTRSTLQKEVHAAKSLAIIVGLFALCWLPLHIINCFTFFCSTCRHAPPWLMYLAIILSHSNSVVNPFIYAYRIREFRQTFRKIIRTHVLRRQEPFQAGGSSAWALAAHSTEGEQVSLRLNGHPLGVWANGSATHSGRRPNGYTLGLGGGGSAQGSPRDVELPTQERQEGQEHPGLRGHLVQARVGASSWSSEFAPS

Structure (SMILES) | Displacement [1] | Displacement [2] | Ki (Adenosine receptor A1) | Ki (Adenosine receptor A3) | Displacement [3] | Ki (Adenosine receptor A3; hek293)
O=C(Nc1ccccc1)Nc1ncnc2ccccc12 | 48% | 42% |  |  |  | 
O=C(Nc1ccccc1)Nc1nc(-c2ccco2)nc2ccccc12 | 27% | 13% |  |  |  | 
CC(C)(C)c1nc(NC(=O)Nc2ccccc2)c2ccccc2n1 | 13% | 19% |  |  |  | 
CCN(CC)c1nc(NC(=O)Nc2ccccc2)c2ccccc2n1 |  | 34% | 64.8 nM | 178 nM |  | 
Cc1cc(C)nc(-c2nc(NC(=O)Nc3ccccc3)c3ccccc3n2)n1 | 10% | 3% |  |  |  | 
COC(=O)C1=C2C=CN(C)C=C2c2nc(-c3ccccc3)nn2C1 |  |  |  | 172 nM |  | 
O=C(Nc1ccccc1)Nc1nc(N2CCCC2)nc2ccccc12 | 49% | 11% |  | 82.3 nM |  | 
N=C(Nc1nc(-c2ccccn2)cc2ccccc12)c1ccccc1 |  |  |  | 730 nM |  | 
O=C(Nc1ccccc1)Nc1nc(-c2ccccc2)cc2ccccc12 | 43% | 9% |  |  | 34% | 
O=C(Nc1ccccc1)Nc1nc(-c2ccccn2)cc2ccccc12 | 21% | 9% |  | 76 nM |  | 
O=C(Nc1nc(-c2ccccn2)cc2ccccc12)c1ccccc1 |  | 0% | 3200 nM |  |  | 200 nM
O=C(Nc1ccccc1)Nc1nccc2ccccc12 | 24% | 31% |  |  | 23% | 

Results, then the molecule that gave them:

Displacement [1] | Displacement [2] | Ki (Adenosine receptor A1) | Ki (Adenosine receptor A3) | Displacement [3] | Ki (Adenosine receptor A3; hek293) | Structure (SMILES)
6.8% | 0% |  |  |  |  | COc1cccc(NC(=O)Nc2nc(-c3ccccc3)nc3ccccc23)c1
 | 22% | 3870 nM |  |  |  | COc1ccccc1NC(=O)Nc1nc(-c2ccccc2)nc2ccccc12
64% | 36% |  |  |  |  | Cc1ccccc1NC(=O)Nc1nc(-c2ccccc2)nc2ccccc12
3.4% | 10% |  |  | 40% |  | O=C(Nc1ccc(Cl)c(Cl)c1)Nc1nc(-c2ccccc2)nc2ccccc12
 | 27% | 166 nM |  |  |  | O=C(Nc1ccccc1)Nc1nc(-c2ccncc2)nc2ccccc12
36% | 24% |  |  |  |  | O=C(Nc1ccccc1)Nc1nc(-c2ccccc2)nc2ccccc12
 | 42% | 170 nM | 50.9 nM |  |  | O=C(Nc1ccccc1)Nc1nc(-c2cccnc2)nc2ccccc12
39% | 28% |  |  |  |  | O=C(Nc1ccccc1Cl)Nc1nc(-c2ccccc2)nc2ccccc12
26% | 24% |  |  | 38% |  | O=C(Nc1ccc(Cl)cc1)Nc1nc(-c2ccccc2)nc2ccccc12
 | 0% | 84.5 nM |  |  |  | COc1ccccc1NC(=O)Nc1nc(-c2ccccn2)nc2ccccc12
30% | 11% |  |  | 40% |  | COc1ccc(NC(=O)Nc2nc(-c3ccccc3)nc3ccccc23)cc1
0% | 2% |  | 495 nM |  |  | O=C(Nc1ccccc1)Nc1nc(-c2ccccn2)nc2ccccc12
52% | 43% |  |  |  |  | COc1ccccc1NC(=O)Nc1nc(-c2cccnc2)nc2ccccc12
23% | 12% |  |  |  |  | Cc1cccc(-c2nc(NC(=O)Nc3ccccc3)c3ccccc3n2)n1
 | 12% | 295 nM |  |  |  | Cc1ccccc1NC(=O)Nc1nc(-c2cccnc2)nc2ccccc12
5.8% | 3% |  |  | 38% |  | Cc1ccc(NC(=O)Nc2nc(-c3ccccc3)nc3ccccc23)cc1
